From ChEMBL document CHEMBL1147526, “Sulfonyl-phenyl-ureido benzamidines; a novel structural class of potent antimalarial agents” (Bioorg Med Chem Lett, 2004)

Test system: Plasmodium falciparum
Experiment: In vitro antimalarial activity against Plasmodium falciparum Dd2
Assay type: functional, organism-based
How it was run: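 P. falciparum Dd2 grown in RPMI 1640 with 10% heat-treated human serum and 3 mg/l gentamycin, 0.3% parasitaemia, 2.5% haematocrit; compounds 0.3 to 100 μM. After 48 h, [8-³H]hypoxanthine added and incubated a further 18 h. Cells filtered, washed, and incorporated radioactivity counted by scintillation to give IC50.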

IC50 [nM] | Compound
3900 | CCCCNS(=O)(=O)c1ccc(NC(=O)Nc2cccc(C(=N)N)c2)cc1
410 | N=C(N)c1ccc(NC(=O)Nc2cccc(S(=O)(=O)NCc3ccccc3)c2)cc1
9000 | N=C(N)c1cccc(NC(=O)Nc2ccc(S(=O)(=O)Nc3ccccc3)cc2)c1
17 | N=C(N)c1cccc(NC(=O)Nc2ccc(S(=O)(=O)NCc3c(F)ccc(F)c3F)cc2)c1
190 | N=C(N)c1ccc(NC(=O)Nc2cccc(S(=O)(=O)NCc3c(F)ccc(F)c3F)c2)cc1
210 | N=C(N)c1ccc(NC(=O)Nc2ccc(S(=O)(=O)NCc3c(F)ccc(F)c3F)cc2)cc1
8200 | N=C(N)c1cccc(NC(=O)Nc2ccc(S(=O)(=O)Nc3ccc4ccccc4c3)cc2)c1
> 4900 | N=C(N)c1cccc(NC(=O)Nc2ccc(S(N)(=O)=O)cc2)c1
1110 | N=C(N)c1cccc(NC(=O)Nc2ccc(S(=O)(=O)NCc3ccc(F)c(F)c3)cc2)c1
3000 | CNS(=O)(=O)c1ccc(NC(=O)Nc2cccc(C(=N)N)c2)cc1
6200 | N=C(N)c1cccc(NC(=O)Nc2cccc(S(=O)(=O)NCc3ccccc3)c2)c1
620 | N=C(N)c1cccc(NC(=O)Nc2ccc(S(=O)(=O)NCc3ccccc3F)cc2)c1
610 | N=C(N)c1cccc(NC(=O)Nc2ccc(S(=O)(=O)N3CCc4ccccc4C3)cc2)c1
400 | N=C(N)c1ccc(NC(=O)Nc2ccc(S(=O)(=O)NCc3ccccc3)cc2)cc1
980 | N=C(N)c1cccc(NC(=O)Nc2cccc(S(=O)(=O)NCc3ccc(S(N)(=O)=O)cc3)c2)c1
450 | N=C(N)c1cccc(NC(=O)Nc2ccc(S(=O)(=O)NCc3ccccc3)cc2)c1
1110 | N=C(N)c1cccc(NC(=O)Nc2ccc(S(=O)(=O)NCc3ccc(F)cc3F)cc2)c1
90 | N=C(N)c1ccc(NC(=O)Nc2ccc(S(=O)(=O)NCc3ccc(S(N)(=O)=O)cc3)cc2)cc1
250 | N=C(N)c1cccc(NC(=O)Nc2cccc(S(=O)(=O)NCc3c(F)ccc(F)c3F)c2)c1
1800 | N=C(N)c1cccc(NC(=O)Nc2ccc(S(=O)(=O)NCc3cc(F)c(F)cc3F)cc2)c1
> 2500 | N=C(N)c1cccc(NC(=O)Nc2ccc(S(=O)(=O)NCCN3CCOCC3)cc2)c1
7 | N=C(N)c1cccc(NC(=O)Nc2ccc(S(=O)(=O)NCc3ccc(S(N)(=O)=O)cc3)cc2)c1
> 2500 | N=C(N)c1ccc(NC(=O)Nc2cccc(S(=O)(=O)NCc3ccc(S(N)(=O)=O)cc3)c2)cc1
500 | N=C(N)c1cccc(NC(=O)Nc2ccc(S(=O)(=O)NCc3cccc(F)c3)cc2)c1
890 | N=C(N)c1cccc(NC(=O)Nc2ccc(S(=O)(=O)NCCO)cc2)c1
320 | N=C(N)c1cccc(NC(=O)Nc2ccc(S(=O)(=O)NCc3ccc(F)cc3)cc2)c1
17000 | N=C(N)c1cccc(NC(=O)Nc2ccc(S(=O)(=O)Nc3cccc4ccccc34)cc2)c1
5 | N=C(N)c1cccc(NC(=O)Nc2cccc(C(=N)N)c2)c1 [AMICARBALIDE]
